Assay outcomes from PubChem BioAssay.
beta cell repl: inducers of beta-cell replication in MIN6 cells; MIN6 cells proliferation, ATPlite luminescence, 48 h; cells starved in 0.2% serum; 100% = growth in 10% serum; proliferation, % at 10 µM; 0.29% of 330,000 active;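 active = compounds whose signal lies at least 3.5 SD above the mean of all wells on their plate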;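 note: 0% = DMSO-treated cells in low-serum medium and 100% = 10% serum control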
iPSC survival up: hiPSC single-cell survival enhancement; ATPlite luminescence; 100% = ROCK inhibitor wells, 0% = DMSO; survival enhancement, % at 20 µM; 0.044% of 360,000 active; in the data active = survival enhancement above about 18%;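 note: cells exposed to compounds for 16 hours before the ATP read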
UCH37 DUB inh: blocks the human deubiquitinase UCH37; Q9Y5K5; purified proteasome/UCH37, Ub-AMC cleavage fluorescence; inhibition, % (concentration not given with the values); 0.33% of 330,000 active; AID 588478;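 active = mean inhibition over replicate wells above about 20%, limit read from the data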;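 note: 0% = compound-free wells with enzyme and 100% = wells lacking proteasome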
Target sequence (Q9Y5K5 whole entry, looked up): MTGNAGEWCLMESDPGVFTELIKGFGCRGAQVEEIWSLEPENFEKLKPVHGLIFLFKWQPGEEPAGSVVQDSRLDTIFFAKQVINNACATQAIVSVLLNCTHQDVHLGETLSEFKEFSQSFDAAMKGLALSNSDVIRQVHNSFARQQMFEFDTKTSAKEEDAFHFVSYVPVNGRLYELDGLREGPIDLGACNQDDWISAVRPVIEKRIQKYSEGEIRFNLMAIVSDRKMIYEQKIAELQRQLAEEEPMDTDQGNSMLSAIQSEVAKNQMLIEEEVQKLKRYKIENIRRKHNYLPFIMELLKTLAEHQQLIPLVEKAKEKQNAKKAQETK
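Schedule: 30 min plus 25 min, room temperature / Material: human UCH37 within purified proteasomes / Technique: AMC fluorescence intensity at 355/460 nm / Buffer or medium: pH 7.4 Tris-HCl (50 mM) with ovalbumin, ATP-MgCl2, DTT / Controls: wells without proteasome as full block, compound-free enzyme plus substrate as uninhibited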
CRFBP-R2 block: CRF-BP/CRF-R2 complex antagonism | HEK293 CRF-R2/CRF-BP, CRF-induced calcium fluorescence | inhibition, % at 11.8 µM | 0.59% of 350,000 active | AID 588475;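 active = inhibition of the ligand-induced calcium signal above about 50% at the single tested concentration, limit read from the data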
CRFBP-R2 agonist: agonists of human CRF-binding protein/CRF-R2 receptor complex | HEK293 CRF-R2/CRF-BP, calcium dye fluorescence (FLIPR); percent of saturating CRF peptide response | activation, % at 13.2 µM | 0.46% of 350,000 active | AID 588473;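 active = activation of at least 50%, plus an integration ratio under a set limit after plate pattern correction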;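 note: plate controls were neutral control wells without compound for no effect and CRF at EC100 for full effect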
H9c2 protect: myocardial damage modulation in H9c2 cells | H9c2 cardiomyocytes, H2O2 injury protection, ATPLite, 2 h | protection from H2O2 cell death, % at 20 µM | 0.63% of 360,000 active;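 active = compounds giving at least 50% protection of heart cells from peroxide-induced death in the single-dose screen, raw or plate-pattern-corrected value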;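 note: 0% = DMSO wells with peroxide and 100% = DMSO wells without peroxide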
Starred values were filed as active, the others as inactive. This is a sample that favours compounds with a hit; in the whole collection about 2.1% have one here.

For N#Cc1c2c(c(NCCCN3CCOCC3)n3c1nc1ccccc13)CCC2 the results were beta cell repl 0, iPSC survival up 3, UCH37 DUB inh -100, CRFBP-R2 block 15, CRFBP-R2 agonist 3 and H9c2 protect 12.
For CC(CCC(=O)Nc1nncs1)C(=O)O (stereo unspecified) the results were beta cell repl 3, iPSC survival up 3, UCH37 DUB inh 2, CRFBP-R2 block 2, CRFBP-R2 agonist -4 and H9c2 protect -1.
Screening O=C(Nc1ccccc1C(=O)Nc1nnc(C(F)(F)F)s1)c1ccccc1Cl returned beta cell repl -4, iPSC survival up 0, UCH37 DUB inh -16, CRFBP-R2 block 50*, CRFBP-R2 agonist 49 and H9c2 protect -15.
CCOc1ccc(C(C(=O)NCC2CCCO2)N(C(=O)c2snc(C(N)=O)c2N)c2ccccc2F)cc1 (stereo unspecified) was read as beta cell repl -1, iPSC survival up 0, CRFBP-R2 block 4, CRFBP-R2 agonist -2 and H9c2 protect 61*.
COc1cc(OC)cc(C(=O)Nc2ccc(C(=O)Nc3ccccc3OC)cc2)c1 was read as beta cell repl -2, iPSC survival up -1, UCH37 DUB inh -3, CRFBP-R2 block -9, CRFBP-R2 agonist 0 and H9c2 protect 51*.
COc1cccc(/C=C/c2nc(S(=O)(=O)c3ccccc3)c(N(C)C)o2)c1 was read as beta cell repl 0, iPSC survival up 0, UCH37 DUB inh -435, CRFBP-R2 block 3, CRFBP-R2 agonist 1 and H9c2 protect 0.
CC(N=Cc1cc([N+](=O)[O-])ccc1O)c1ccccc1 (stereo unspecified) was read as beta cell repl -1, iPSC survival up 4, UCH37 DUB inh 9, CRFBP-R2 block -20, CRFBP-R2 agonist 0 and H9c2 protect 17.
`NC(=O)c1oc2ccccc2c1NC(=O)c1ccco1` gave beta cell repl 2, iPSC survival up 0, UCH37 DUB inh 3, CRFBP-R2 block -3, CRFBP-R2 agonist 1 and H9c2 protect 72*.
Screening O=[N+]([O-])c1cc2oc3c(c2c(C=NCc2ccccc2)c1O)CCCC3 returned beta cell repl 0, iPSC survival up -1, UCH37 DUB inh 6, CRFBP-R2 block -61, CRFBP-R2 agonist 3 and H9c2 protect 61*.
S=c1[nH]nc(-c2ccccn2)n1N=Cc1cccc(Cl)c1 was read as UCH37 DUB inh 4.
COc1cc(C2C=C(c3cccs3)Nc3ncnn32)cc(OC)c1OC (stereo unspecified) was read as iPSC survival up 1, UCH37 DUB inh -13, CRFBP-R2 block -162, CRFBP-R2 agonist 221* and H9c2 protect -2.
CC1(C(=O)NC(=S)NNC(=O)c2ccncc2)CCCCC1 was read as beta cell repl 0, iPSC survival up 0, UCH37 DUB inh 10, CRFBP-R2 block 33, CRFBP-R2 agonist 81* and H9c2 protect 15.
Clc1ccc(CON=C2CCCc3nonc32)c(Cl)c1 was read as UCH37 DUB inh 1.
CC(C)OC(=O)CC(=O)c1sc2nc3c(cc2c1N)CN(C)CC3 was read as beta cell repl -1, UCH37 DUB inh -45, CRFBP-R2 block -72 and CRFBP-R2 agonist 103*.
For N=C1/C(=C/c2ccc(-c3cccc(C(=O)O)c3)o2)C(=O)N=C2SC(CC(=O)N3CCOCC3)=NN12 the results were beta cell repl -2, iPSC survival up 0, UCH37 DUB inh 24*, CRFBP-R2 block -6, CRFBP-R2 agonist 3 and H9c2 protect -3.
Screening COc1cccc(C(=O)NN=c2oc3c(OC)cccc3cc2C(=O)NCc2ccccc2)c1 returned UCH37 DUB inh 0.
For Cc1ccccc1Oc1cc(NC(=O)CCCn2nc(C)c([N+](=O)[O-])c2C)cc([N+](=O)[O-])c1 the results were beta cell repl -6, iPSC survival up -1, UCH37 DUB inh -2, CRFBP-R2 block 51*, CRFBP-R2 agonist 7 and H9c2 protect -7.
`O=C(N/N=C/c1ccc(O)cc1O)c1ccc(CN2C(=O)c3cccc4cccc2c34)cc1` gave beta cell repl -4, iPSC survival up 1, CRFBP-R2 block 25, CRFBP-R2 agonist 0 and H9c2 protect 52*.
Screening CC(C)(C)c1cc[n+](C2=C([O-])c3ccccc3C(=O)/C2=N\S(=O)(=O)c2ccccc2)cc1 returned beta cell repl -6, iPSC survival up -1, UCH37 DUB inh 10, CRFBP-R2 block 12, CRFBP-R2 agonist -1 and H9c2 protect -5.
Oc1c(Br)cc(Br)cc1C=Nc1cccc2ncccc12 was read as beta cell repl -4, iPSC survival up 0, UCH37 DUB inh 11, CRFBP-R2 block 0, CRFBP-R2 agonist 7 and H9c2 protect 64*.
Screening COc1ccc(C(=O)N/N=C(\c2ccccc2)c2ccccn2)cc1 returned iPSC survival up 0, CRFBP-R2 block 40, CRFBP-R2 agonist -4 and H9c2 protect 60*.
For CC1=Nc2ccccc2/C1=C/c1c(N)n2c(S(=O)(=O)C(C)C)nsc2nc1=O the results were beta cell repl -3, iPSC survival up 1, UCH37 DUB inh 5, CRFBP-R2 block 26, CRFBP-R2 agonist 0 and H9c2 protect -3.
For CC(OC(=O)Cc1n[nH]c(=O)c2ccccc12)C(=O)Nc1ccccc1[N+](=O)[O-] (stereo unspecified) the results were beta cell repl 3, iPSC survival up 0, UCH37 DUB inh 0, CRFBP-R2 block -5, CRFBP-R2 agonist 0 and H9c2 protect 72*.
COc1ccccc1C(=O)NN=C/C(C)=C/c1ccccc1 was read as UCH37 DUB inh 8.
`Cc1[nH]c2ccccc2c1C=NNC(=O)c1cccs1` gave UCH37 DUB inh 5.
`CC(=NNC(=O)c1ccc(C)cc1)c1c(C)[nH]n(-c2ccccc2)c1=O` gave UCH37 DUB inh -4.
For CCOC(=O)C(=NNc1cc(Cl)ccc1Cl)N1CCN(CC)CC1 the results were UCH37 DUB inh 7.
For CN(C)Cc1c(O)ccc2cc(-c3nc4ccccc4n3C)c(=O)oc12 the results were beta cell repl -5, iPSC survival up 0, UCH37 DUB inh inactive, CRFBP-R2 block 1, CRFBP-R2 agonist 20 and H9c2 protect 11.
Screening O=C(NC1CCCC1)C1CCC(CNS(=O)(=O)c2ccccc2)CC1 (stereo unspecified) returned beta cell repl 2, iPSC survival up 0, UCH37 DUB inh 5, CRFBP-R2 block -15, CRFBP-R2 agonist 1 and H9c2 protect -9.
CN(C)c1nc(NCc2ccccc2)nc(NN=Cc2ccccc2F)n1 was read as UCH37 DUB inh 2.
CNc1c2cccc(C)c2nc2c(C(=O)NCCN(C)C)cccc12 was read as iPSC survival up -2, CRFBP-R2 block 4, CRFBP-R2 agonist 54* and H9c2 protect -3.
